Assays:
Rattus norvegicus [1] = experiment: Cholesterol-lowering activity in propylthiouracil-induced hypercholesterolemic rat model assessed as change in plasma cholesterol at 10 mg/kg administered intragastrically relative to control; format: functional; settings: route intragastric
Procedure, shortened: (§1)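 Male rats made hypercholesterolemic with propylthiouracil; compounds given intragastrically. Read-out is the percent change in plasma cholesterol concentration versus control. n=8 for control and for treated animals. Significance is by Student's t, with t greater than 1.65 taken as p < 0.05.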

Mus musculus [2] = experiment: Uterotropic activity in immature mouse assessed as change in uterus weight at 250 mg/kg, sc relative to control; format: organism-based; design: dose 250 mg/kg, route subcutaneous; settings: in vivo
Procedure, shortened: (§2)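 Immature mice dosed subcutaneously or intragastrically. Uterine weight (mg) is compared between treated and control groups, reported as mean ± spread. n=10 for control and for treated animals.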

Rattus norvegicus [3] = experiment: Cholesterol-lowering activity in propylthiouracil-induced hypercholesterolemic rat model assessed as change in plasma cholesterol at 5 mg/kg administered intragastrically relative to control; format: functional; settings: route intragastric; procedure, shortened: as §1
Mus musculus [4] = experiment: Uterotropic activity in immature mouse assessed as change in uterus weight at 625 mg/kg, sc relative to control; format: organism-based; design: dose 625 mg/kg, route subcutaneous; settings: in vivo; procedure, shortened: as §2
Rattus norvegicus [5] = experiment: Cholesterol-lowering activity in propylthiouracil-induced hypercholesterolemic rat model assessed as change in plasma cholesterol at 20 mg/kg administered intragastrically relative to control; format: functional; settings: route intragastric; procedure, shortened: as §1
Mus musculus [6] = experiment: Uterotropic activity in immature mouse assessed as change in uterus weight at 25 mg/kg, sc relative to control; format: Functional, organism-based; design: dose 25 mg/kg, route subcutaneous; settings: in vivo; procedure, shortened: as §2
Mus musculus [7] = experiment: Uterotropic activity in immature mouse assessed as change in uterus weight at 250 mg/kg administered intragastrically relative to control; format: organism-based; design: dose 250 mg/kg, route intragastric; settings: in vivo, po; procedure, shortened: as §2
Rattus norvegicus [8] = experiment: Hypolipidemic activity in normal rat assessed as reduction in triglyceride level at 0.2 % administered in diet for 5 days; format: functional; design: scale not given: the % may be the effect or the level left
Procedure, shortened: (§3)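 Normal rats received compound at 0.2% in the diet. Plasma cholesterol and triglyceride are expressed as % of control. n=8 for control and for treated animals. Significance is by Student's t, with t greater than 1.65 taken as p < 0.05.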

Rattus norvegicus [9] = experiment: Hypolipidemic activity in normal rat assessed as reduction in cholesterol level at 0.2 % administered in diet for 5 days; format: functional; design: scale not given: the % may be the effect or the level left; procedure, shortened: as §3

Row | SMILES | Activity (Mus musculus [2]) | Activity (Mus musculus [6]) | Activity (Rattus norvegicus [1]) | other results
1 | CC1(C)CCc2c1ccc1c2CCc2cc(O)ccc2-1 | 22.6 mg | – | -16% | Activity (Rattus norvegicus [3]): 4%; Activity (Mus musculus [4]): 34.9 mg; Activity (Rattus norvegicus [5]): -10%
2 | CC1(C)CCc2c1ccc1c2CCc2cc(OCCN3CCCC3)ccc2-1 | – | 11.2 mg | -17% | Activity (Rattus norvegicus [3]): -5%; Activity (Mus musculus [7]): 8.1 mg
3 | CCOC(=O)C(C)(C)Oc1ccc2c(c1)CCc1c-2ccc2c1CCC2(C)C | – | – | -9% | –
4 | CN1C(=O)[C@@H]2CC[C@@H]1[C@@H](OC(=O)C(C)(C)Oc1ccc3c(c1)CCc1c-3ccc3c1CCC3(C)C)C2 | – | – | -4% | –
5 | CC(Oc1ccc2c(c1)CCc1c-2ccc2c1CCC2(C)C)C(=O)O (configuration not stated) | – | – | 3% | –
6 | CCOC(=O)COc1ccc2c(c1)CCc1c-2ccc2c1CCC2(C)C | – | – | 8% | –
7 | CCOC(=O)C(C)(C)Oc1ccc(Cl)cc1 [CLOFIBRATE] | – | – | 1% | Activity (Rattus norvegicus [8]): 43%; Activity (Rattus norvegicus [9]): 72%

Now from value to compound, other results behind:

Row | Activity (Mus musculus [2]) | Activity (Mus musculus [6]) | SMILES | Activity (Rattus norvegicus [1]) | other results
8 | 22.6 mg | – | COc1ccc2c(c1)CCc1c-2ccc2c1CCC2(C)C | 1% | –
9 | – | 16.4 mg | CCN(CC)CCOc1ccc2c(c1)CCc1c-2ccc2c1CCC2(C)C.O=C(O)C(=O)O | -19% | Activity (Rattus norvegicus [3]): -14%
10 | – | 17.2 mg | CC(C)(Oc1ccc2c(c1)CCc1c-2ccc2c1CCC2(C)C)C(=O)O | -18% | Activity (Rattus norvegicus [8]): 69%; Activity (Rattus norvegicus [9]): 75%; Activity (Mus musculus [7]): 8.4 mg
11 | 13.4 mg | – | CC(C)(CO)Oc1ccc2c(c1)CCc1c-2ccc2c1CCC2(C)C | -25% | –
12 | 15.7 mg | – | COC(=O)CCC(=O)OCC(C)(C)Oc1ccc2c(c1)CCc1c-2ccc2c1CCC2(C)C | -18% | –
13 | – | 20.6 mg | CC(C)(COC(=O)CCC(=O)O)Oc1ccc2c(c1)CCc1c-2ccc2c1CCC2(C)C | -7% | –
